# High-throughput results (PubChem BioAssay)
# MDM2 E3 inh: Mdm2 E3 ligase (human) inhibition. signal enhancement, % at 5 µM. cell-based MDM2 ubiquitination luciferase reporter, 2 h; 0 = plate control, 100 = twice control, blank-subtracted. 210,000 compounds, 0.11% hits. AID 1230. Q00987;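 active = signal enhancement of 30% or more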;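 note: luminescence tracks abundance of the self-degrading MDM2-luciferase fusion protein; higher signal means inhibition of MDM2 E3 ligase activity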
#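 Timing – 2 h compound exposure at 37 °C · Assay system – mammalian cells stably expressing self-ubiquitinating, self-degrading MDM2 E3–luciferase fusion · Amount – 2000 cells seeded into each well · Measure – % luminescence enhancement versus blank-corrected plate control mean · Measured by – SteadyLite luminescence, 15 min reagent step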
# NF-kB expr up: compounds increasing NF-kB expression in human neuronal cells; NF-kB reporter expression; hits give high values; fold change at 12.5 µM; 190,000 compounds, 1.6% hits; AID 1239; in the data active = fold change above about 3.3
# STAT1 activator: STAT1 signaling activation. NIH 3T3 STAT1-luciferase reporter, IFN-gamma, luminescence; 100% = IFN-gamma alone, no compound. activation (% of control), % at 5.5 µM. 200,000 compounds, 2.6% hits. AID 932;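 active = activation above the screen-wide mean activation plus 3 SD, cut at about 130% in these data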;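 note: raw ratio to IFN-gamma control signal so 100% means no change and 0% no light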
# AHR act: activators of human aryl hydrocarbon receptor; 320,000 compounds, 2.5% hits; activation, % at 5 µM; AHR-responsive luciferase reporter cells, luminescence; in the data active = activation above about 47%;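 note: 0% = vehicle wells and 100% = reference agonist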
# APP 5'UTR act: APP 5'UTR luciferase reporter activation. SH-SY5Y APP 5'UTR luciferase reporter, luminescence; zero percent = DMSO vehicle wells. activation, % at 2 µM. 190,000 compounds, 1% hits. AID 1276;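 active = activation above a set limit, based on mean plus 3 SD of controls, cut at about 140% in these data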
# PERK inhibitor: human PERK inhibition, primary cell-based screen; Q9NZJ5; CHO PERK-DD fusion, SEAP luminescence translation reporter; inhibition, % at 5.6 µM; 220,000 compounds, 0.17% hits;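 active = inhibition above the mean inhibition of all tested compounds plus 3 SD, set separately per screening campaign, cut at about 2.9% in these data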;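 note: PERK kinase domain activated by AP20187 dimerizer at 100 nM; 0% = DMSO with dimerizer and 100% = rapamycin at 8.4 µM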
# * = called active by the depositor; / = not tested or not shown. Sampled rows, rich in hits. Any-hit rate of the full collection: about 4.5%.
SMILES,MDM2 E3 inh,NF-kB expr up,STAT1 activator,AHR act,APP 5'UTR act,PERK inhibitor
COc1ccc(CN(Cc2cccn2C)C(=O)c2cc3cc(OC)ccc3[nH]2)cc1,-2.7,/,/,3.5,/,0.1
O=C(NCCOC(=O)c1ccccc1)c1ccc([N+](=O)[O-])cc1,/,/,/,-2.0,/,/
Cc1cccc(-n2nnc3cnn(C)c3c2=O)c1,-8.4,2.96,102.6,59.7*,-6.9,-0.3
NC(=O)NC(=O)CN1c2cccc3cccc(c23)S1(=O)=O,/,/,/,8.7,/,/
CCc1nnc(NC(=O)CSc2ccc(-c3ccc(-n4cccn4)cc3)nn2)s1,/,/,/,3.5,/,/
Cc1cc(NC(=O)COC(=O)CCNS(=O)(=O)c2ccccc2)n(-c2ccccc2)n1,/,/,/,2.9,/,/
COc1ccc(CCNC(=O)c2[nH]c(C)c(C(C)=O)c2C)cc1,-7.8,0.79,94.2,13.9,-12.5,0.7
CCc1ccc(S(=O)(=O)/N=C2\C=C(Nc3ccc(C(=O)O)cc3)C(=O)c3ccccc32)cc1,/,/,/,12.5,/,/
CC(C)OC(=O)Cc1nc2sc(-c3ccccc3)cc2c(=O)[nH]1,/,/,/,4.2,/,/
CCOC(=O)c1ccc2ncc(-c3ccccc3)nc2c1,-7.1,4.21*,148.2*,/,138.7*,1.0
Cc1cc(C)cc(NC(=O)COC(=O)c2n[nH]c3ccccc23)c1,-5.7,1.74,108.0,15.8,25.3,0.6
O=C(CSc1nnnn1-c1ccccc1)Nc1nsc(-c2ccccc2)n1,-18.9,7.91*,97.7,4.1,6.1,0.1
CCOC(=O)Cc1csc(NC(=O)CSc2nc(=O)[nH]c3c2CCCC3)n1,/,/,/,-0.4,/,/
CNc1ncc(C(=O)c2ccc(Cl)cc2)s1,-30.1,4.04*,114.5,3.2,96.5,-0.8
CCOc1ccc(/C=N/NC(=O)c2[nH]ncc2Br)c(O)c1,-55.4,4.4*,115.8,-1.6,24.0,2.0
NNC(=O)c1sc(-c2ccccc2)cc1N,-9.7,1,119.0,65.8*,-7.7,0.8
Cc1cc(OCC(=O)N2CCN(c3ccccn3)CC2)c(C)cc1Br,/,/,/,54.4*,/,/
COc1ccc(C(=O)C(OC(=O)c2ccccc2Cl)c2ccccc2)cc1 (stereo not drawn),-4.0,1.51,139.7*,1.9,25.8,0.2
COc1ccccc1C(C)NC(=O)c1cc(=O)[nH]c2ccccc12 (stereo not drawn),/,/,/,2.8,/,/
CC(=O)Nc1ccc(S(=O)(=O)NC2(C(F)(F)F)NC(=O)N(CC(C)C)C2=O)cc1 (stereo not drawn),-12.9,1.18,97.7,58.2*,0.3,0.9
Oc1ccc2ccccc2c1C=NCc1cn2ccsc2n1,-5.0,0.93,109.7,66.3*,6.2,2.0
Cn1ncc(Cl)c1C(=O)Nc1ccncc1,-4.5,1,95.2,-1.1,1.0,0.1
O=C(Nc1ccc(Br)cn1)c1ccc2nccnc2c1,/,/,149.1*,10.0,20.6,-0.6
CCOC(=O)C1=C(COC(=O)[C@@H]2CCCN2S(=O)(=O)c2ccc(C)cc2)NC(=O)NC1C (stereo partly drawn),/,/,/,-0.4,/,/
N#CCC(=O)Nc1ccc(C(=O)OCC(=O)NNC(=O)c2cccs2)cc1,/,/,/,-1.6,/,/
SMILES,MDM2 E3 inh,NF-kB expr up,STAT1 activator,AHR act,APP 5'UTR act,PERK inhibitor
O=C(Nc1cc2c(cc1[N+](=O)[O-])OCCO2)c1cccnc1,/,/,/,11.1,/,/
O=C(/C=C/c1ccc(O)cc1)c1ccc(O)cc1O,/,3.04,74.7,65.5*,12.0,0.1
Cc1ccc(-c2nc3ccccc3[nH]2)cc1NC(=O)c1ccc2c(c1)OCO2,9.1,0.46,99.7,15.7,6.3,-0.6
CCOc1ccc(C2=C(C=Nc3c(C)n(C)n(-c4ccccc4)c3=O)C(c3ccc(F)cc3)c3ccccc3O2)cc1 (stereo not drawn),-15.9,0.81,99.1,4.0,3.7,0.1
CS(=O)(=O)N(CC(=O)N1CCOCC1)c1cccc(F)c1,/,/,/,-0.7,/,/
COc1cccc(-c2sc3ccc(OC)cc3c2C#CCC(C)O)c1 (stereo not drawn),/,/,/,44.0,/,/
COc1cccc(/C=C/C(=O)Nc2ccc3c(c2)OCCO3)c1OC,-46.8,8.64*,75.9,-6.3,205.0*,-0.1
